According to ChEMBL document CHEMBL1124464, “Peripherally acting enkephalin analogues. 2. Polar tri- and tetrapeptides” (1989):
pEC50: −log10 of the molar value.

How the values were obtained:
Assay type in all cases: functional
[1] = organism: Cavia porcellus; assay: Inhibition of electrically induced contractions on the guinea pig ileum; conditions: read-out: ED50 (the source's name)
Method in brief: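 Guinea pig ileum contractions evoked by coaxial stimulation at 0.1 Hz, 0.5-ms pulses, supramaximal voltage, recorded isometrically; dose-response curves built with 15-min washout between doses.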

[2] = test system: Mus musculus; assay: Antinociceptive activity of subcutaneously administered compound in phenyl-p-benzoquinone induced writhing mice; conditions: Mus musculus, sc; read-out: ED50
Method in brief: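 Groups of five to six female CD1 mice given drug subcutaneously (10 mL kg-1) 30 min before ip phenyl-p-benzoquinone 2.5 mg kg-1. Writhes (abdominal constrictions/hind-limb extensions) counted over 2.5 min from 10 min post-PBQ. ED50, the dose giving 50% fewer writhes than vehicle, from linear regression.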

[3] = test system: Mus musculus; assay: Antinociceptive activity of perorally administered compound (20 mg) in phenyl-p-benzoquinone induced writhing mice
Method in brief: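 Female CD1 mice (Charles River), groups of five to six, dosed orally by blunt intragastric needle (10 mL kg-1) 30 min before ip PBQ at 2.5 mg kg-1. Abdominal constrictions/hind-limb extensions were counted over 2.5 min starting 10 min after PBQ. ED50 is the dose halving writhes versus vehicle, estimated by linear regression.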

[4] = test system: Mus musculus; assay: Antinociceptive activity in the hot plate test (central activity) in rodents, when compound administered subcutaneously; conditions: sc
Method in brief: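 Male CFLP mice, groups of five to six, placed on a copper surface held at 55 °C; latency to paw licking/shaking or jumping recorded, 30-s cut-off. Drug given subcutaneously at 10 mL kg-1. ED50 = dose doubling response latency versus vehicle, by parallel-line probit analysis.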

[5] = test system: Mus musculus; assay: Antinociceptive activity of perorally administered compound in phenyl-p-benzoquinone induced writhing mice; conditions: po
Method in brief: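 Female CD1 mice, groups of five to six, dosed orally by blunt intragastric needle (10 mL kg-1) 30 min before ip phenyl-p-benzoquinone 2.5 mg kg-1. Abdominal constrictions/hind-limb extensions counted over 2.5 min starting 10 min after PBQ. ED50 = dose halving writhes versus vehicle, by linear regression.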

[6] = test system: Mus musculus; assay: Antinociceptive activity of subcutaneously administered compound in acetic acid (AA) induced writhing mice; conditions: sc
Method in brief: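 Male TFW mice, groups of five to six, given drug subcutaneously (10 mL kg-1), then ip acetic acid 0.6% at 25 mL kg-1. Writhes counted for 5 min beginning 15 min after acetic acid. ED50 = dose reducing writhes 50% versus vehicle, by linear regression.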

[7] = organism: Mus musculus; assay: Dose ratio in the presence and absence of the peripheral opioid antagonist in N-methyl-nalorphine in AA writhing mice
Method in brief: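 Acetic acid (0.6%, ip) writhing in male TFW mice; N-methylnalorphine 11.5 mg kg-1 ip 20 min before subcutaneous agonist. Writhes counted 5 min from 15 min post-irritant. Dose ratio taken as the shift between parallel regression lines with and without antagonist.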

| SMILES | pEC50 [1] | ED50 [2] | Inhibition [3] | ED50 [4] | ED50 [5] | ED50 [6] | Ratio [7] |
| --- | --- | --- | --- | --- | --- | --- | --- |
| CC(=O)O.CCN(CCc1ccco1)C(=O)CNC(=O)[C@@H](CCCN=C(N)N)NC(=O)[C@H](Cc1ccc(O)cc1)N=C(N)N | 7.96 | 0.32 mg/kg | 10% |  |  |  |  |
| CC(=O)O.CCN(CCc1cccs1)C(=O)CNC(=O)[C@@H](CCCN=C(N)N)NC(=O)[C@H](Cc1ccc(O)cc1)N=C(N)N | 8.03 | 0.44 mg/kg | 15% | 22.9 mg/kg |  |  |  |
| CC(=O)O.CCN(CCc1ccc(F)cc1)C(=O)CNC(=O)[C@@H](CCCN=C(N)N)NC(=O)[C@H](Cc1ccc(O)cc1)N=C(N)N | 8.17 | 0.08 mg/kg |  | 20 mg/kg | 5.3 mg/kg | 0.02 mg/kg | 2.4 |
| CC(=O)O.CCN(Cc1ccc(-c2ccccc2)cc1)C(=O)CNC(=O)[C@@H](CCCN=C(N)N)NC(=O)[C@H](Cc1ccc(O)cc1)N=C(N)N | 6.49 | 2.3 mg/kg | 0% |  |  |  |  |
| CC(=O)O.CCN(Cc1ccccc1F)C(=O)CNC(=O)[C@@H](CCCN=C(N)N)NC(=O)[C@H](Cc1ccc(O)cc1)N=C(N)N | 7.69 | 0.43 mg/kg | 16% | 14.6 mg/kg |  | 0.81 mg/kg | 7.8 |
| NC(N)=NCCC[C@@H](NC(=O)[C@@H](N)Cc1ccc(O)cc1)C(=O)NCCSCCc1ccc([N+](=O)[O-])cc1 | 4.38 |  |  |  |  |  |  |
| CCN(CCc1ccccn1)C(=O)CNC(=O)[C@@H](CCCN=C(N)N)NC(=O)[C@@H](N)Cc1ccc(O)cc1 | 6.29 |  |  |  |  |  |  |
| CC(=O)O.CCN(CCc1ccc(C#N)cc1)C(=O)CNC(=O)[C@@H](CCCN=C(N)N)NC(=O)[C@@H](N)Cc1ccc(O)cc1 | 5.74 |  |  |  |  | 2.2 mg/kg | 1.4 |
| CC(=O)O.CCN(C(=O)CNC(=O)[C@@H](CCCN=C(N)N)NC(=O)[C@@H](N)Cc1ccc(O)cc1)[C@@H](Cc1cccc(F)c1)C(N)=O | 7.60 | 0.08 mg/kg |  | 1.7 mg/kg |  | 0.04 mg/kg | 2.2 |
| CC(=O)O.CN(C(=O)CNC(=O)[C@@H](CCCN=C(N)N)NC(=O)[C@@H](N)Cc1ccc(O)cc1)[C@@H](Cc1ccc([N+](=O)[O-])cc1)C(N)=O | 7.44 |  |  |  |  | 0.25 mg/kg | 2.5 |
| CC(=O)O.CCN(C(=O)CNC(=O)[C@@H](CCCN=C(N)N)NC(=O)[C@@H](N)Cc1ccc(O)cc1)[C@@H](Cc1ccc(Cl)cc1)C(N)=O | 9.19 |  |  |  |  | 0.03 mg/kg | 1.3 |
| CC(=O)O.CCN(C(=O)CNC(=O)[C@@H](CCCN=C(N)N)NC(=O)[C@@H](N)Cc1ccc(O)cc1)[C@@H](Cc1ccccc1F)C(N)=O | 9.41 | 0.15 mg/kg |  | 1.95 mg/kg | 5.9 mg/kg | 0.0009 mg/kg | 3.9 |
| CC(=O)O.CCN(C(=O)CNC(=O)[C@@H](CCCN=C(N)N)NC(=O)[C@@H](N)Cc1ccc(O)cc1)[C@@H](Cc1ccc(F)cc1)C(N)=O | 8.66 | 0.13 mg/kg |  | 1.6 mg/kg | 7.9 mg/kg | 0.0006 mg/kg | 2.3 |
| CC(=O)O.CCN(C(=O)CNC(=O)[C@@H](CCSC)NC(=O)[C@@H](N)Cc1ccc(O)cc1)[C@@H](Cc1ccc([N+](=O)[O-])cc1)C(N)=O | 8.92 |  |  |  |  | 0.0015 mg/kg | 0.8 |
| CC(=O)O.CCN(C(=O)CNC(=O)[C@@H](CCCN=C(N)N)NC(=O)[C@@H](N)Cc1ccc(O)cc1)[C@@H](Cc1ccc(Cl)c(Cl)c1)C(N)=O | 9.10 | 1.79 mg/kg |  | 38.2 mg/kg | 29.2 mg/kg | 0.008 mg/kg | 9.7 |
| CC(=O)O.CCN(C(=O)CNC(=O)[C@@H](CCCN=C(N)N)NC(=O)[C@@H](N)Cc1ccc(O)cc1)[C@@H](Cc1ccc(C(F)(F)F)cc1)C(N)=O | 8.20 |  |  | 16.9 mg/kg |  | 0.13 mg/kg | 2.9 |
| CC(=O)O.CCN(C(=O)CNC(=O)[C@@H](CCCN=C(N)N)NC(=O)[C@@H](N)Cc1ccc(O)cc1)[C@@H](Cc1ccc([N+](=O)[O-])cc1)C(N)=O | 8.28 | 0.06 mg/kg |  | 0.54 mg/kg | 13.9 mg/kg | 0.05 mg/kg | 3.4 |
| CC(=O)O.CCN(C(=O)CNC(=O)[C@@H](CCCN=C(N)N)NC(=O)[C@H](Cc1ccc(O)cc1)N=C(N)N)[C@@H](Cc1ccc([N+](=O)[O-])cc1)C(N)=O | 8.41 | 0.005 mg/kg |  | 0.34 mg/kg | 1.9 mg/kg | 0.009 mg/kg | 5.1 |
| CC(=O)O.CCN(C(=O)CNC(=O)[C@@H](CCCN=C(N)N)NC(=O)[C@H](Cc1ccc(O)cc1)N=C(N)N)[C@@H](Cc1ccc(F)cc1)C(N)=O | 10.05 | 0.04 mg/kg |  | 0.9 mg/kg | 25.6 mg/kg | 0.002 mg/kg | 6.5 |
| CC(=O)O.CCN(CCc1ccc([N+](=O)[O-])s1)C(=O)CNC(=O)[C@@H](CCCN=C(N)N)NC(=O)[C@@H](N)Cc1ccc(O)cc1 | 6.66 |  |  |  |  | 1.7 mg/kg | 6.2 |
| CC(=O)O.CCN(CCc1ccc(F)cc1)C(=O)CNC(=O)[C@@H](CCCN=C(N)N)NC(=O)[C@@H](N)Cc1ccc(O)cc1 | 7.69 | 1.6 mg/kg |  | 12.3 mg/kg | 30.8 mg/kg | 0.14 mg/kg | 4.5 |
| CCN(CCc1sccc1[N+](=O)[O-])C(=O)CNC(=O)[C@@H](CCCN=C(N)N)NC(=O)[C@@H](N)Cc1ccc(O)cc1 | 6.84 |  |  |  |  |  |  |
| CC(=O)O.CCN(CCc1ccc([N+](=O)[O-])cc1)C(=O)CNC(=O)[C@@H](CCSC)NC(=O)[C@@H](N)Cc1ccc(O)cc1 | 7.39 |  |  |  |  | 0.87 mg/kg | 1.1 |
| CCN(Cc1c(F)c(F)c(F)c(F)c1F)C(=O)CNC(=O)[C@@H](CCCN=C(N)N)NC(=O)[C@@H](N)Cc1ccc(O)cc1 | 6.09 |  |  |  |  |  |  |
| CC(=O)O.CCN(CCc1ccccc1[N+](=O)[O-])C(=O)CNC(=O)[C@@H](CCCN=C(N)N)NC(=O)[C@H](Cc1ccc(O)cc1)N=C(N)N | 8.92 | 1.1 mg/kg |  | 52.9 mg/kg | 76.1 mg/kg | 0.03 mg/kg | 8.6 |
| CC(=O)O.CCN(CCc1ccc([N+](=O)[O-])cc1)C(=O)CNC(=O)[C@@H](CCCN=C(N)N)NC(=O)[C@H](Cc1ccc(O)cc1)N=C(N)N | 7.52 | 0.24 mg/kg |  | 19.2 mg/kg | 10 mg/kg | 0.15 mg/kg | 9.6 |
| CC(=O)O.CCN(Cc1ccc([N+](=O)[O-])cc1)C(=O)CNC(=O)[C@@H](CCCN=C(N)N)NC(=O)[C@H](Cc1ccc(O)cc1)N=C(N)N | 6.33 | 7.8 mg/kg |  |  |  | 0.9 mg/kg | 4.6 |
| CC(=O)O.CCN(CCc1ccc([N+](=O)[O-])s1)C(=O)CNC(=O)[C@@H](CCCN=C(N)N)NC(=O)[C@H](Cc1ccc(O)cc1)N=C(N)N | 7.60 | 2 mg/kg | 7% |  |  |  |  |
